Reference: PMC5901702 (Journal of biomolecular screening, 2012)

Experiments:
[1] = test system: yeast y272 cotransformed with pWS192 and pWS496; test: Yeast toxicity assay; assay type: cell-based; settings: for yeast saturation density relative to DMSO-treated control: 100 µM compound, 44 h at 30 °C; for yeast saturation density relative to DMSO-treated culture: lower concentrations of compounds
Outline: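 Saturated starter culture of y272 carrying pWS192 (MFA1) and pWS496 (PGK-driven HA-tagged rat IDE) was diluted 1:2000 into SC-UW and treated with DMSO or compound (100 µM, or lower empirically chosen doses), in triplicate. Cultures were grown 44 h at 30 °C, or 72 h where needed.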

Ste23p = biological target: T1, Ste23p (Saccharomyces cerevisiae, UniProt Q06010); test: Target specificity: Ste23p activity with a-factor–based peptide; assay type: biochemical, yeast; settings: 100 µM compound; 30 °C; relative to DMSO control = 100%
T1 sequence (Q06010 1-1027): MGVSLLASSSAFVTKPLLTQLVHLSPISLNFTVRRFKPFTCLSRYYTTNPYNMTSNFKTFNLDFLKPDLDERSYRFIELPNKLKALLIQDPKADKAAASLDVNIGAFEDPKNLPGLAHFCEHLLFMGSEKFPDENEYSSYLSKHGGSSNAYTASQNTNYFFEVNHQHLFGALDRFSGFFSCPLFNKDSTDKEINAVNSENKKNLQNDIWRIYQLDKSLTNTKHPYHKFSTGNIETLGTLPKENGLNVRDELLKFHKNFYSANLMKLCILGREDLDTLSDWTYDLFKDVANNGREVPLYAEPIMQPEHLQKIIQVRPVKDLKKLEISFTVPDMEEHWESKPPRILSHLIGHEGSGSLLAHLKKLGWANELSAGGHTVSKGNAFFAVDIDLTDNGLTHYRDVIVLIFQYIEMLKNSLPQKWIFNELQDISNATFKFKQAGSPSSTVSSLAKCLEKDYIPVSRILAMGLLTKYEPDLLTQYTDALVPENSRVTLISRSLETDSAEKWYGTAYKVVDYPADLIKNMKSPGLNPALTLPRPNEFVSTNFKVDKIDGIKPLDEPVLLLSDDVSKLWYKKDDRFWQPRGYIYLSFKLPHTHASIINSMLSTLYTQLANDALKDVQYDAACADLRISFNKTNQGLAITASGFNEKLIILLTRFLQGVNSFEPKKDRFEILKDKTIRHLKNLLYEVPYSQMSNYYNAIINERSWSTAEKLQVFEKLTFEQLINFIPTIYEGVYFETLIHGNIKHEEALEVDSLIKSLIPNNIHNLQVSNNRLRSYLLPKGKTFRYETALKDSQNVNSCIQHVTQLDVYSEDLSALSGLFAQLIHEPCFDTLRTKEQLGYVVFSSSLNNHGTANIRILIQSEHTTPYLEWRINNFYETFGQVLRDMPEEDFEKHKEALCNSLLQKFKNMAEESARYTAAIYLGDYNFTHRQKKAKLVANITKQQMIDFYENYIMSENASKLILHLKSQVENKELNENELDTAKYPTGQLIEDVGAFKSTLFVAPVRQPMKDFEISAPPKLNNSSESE
Outline: (§1)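 Single-dose specificity assay with a-factor–based fluorogenic peptide (50 µM) in 0.1 M KPi pH 7.6. Ste23p was used at 10 µg/mL and 30 °C; trypsin and pronase E at 0.5 µg/mL each under the 37 °C HTS conditions. Enzymes were preincubated 10 min with 100 µM compound. Triplicate rates were normalized by trypsin/pronase full digestion and given relative to DMSO control (100%).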

rat IDE [2] = biological target: T2, rat IDE (Rattus norvegicus, UniProt P35559); test: Dose-response of rat IDE activation; assay type: biochemical; settings: for dose-response profile: rat IDE activation, a-factor–based substrate
T2 sequence (P35559 1-1019): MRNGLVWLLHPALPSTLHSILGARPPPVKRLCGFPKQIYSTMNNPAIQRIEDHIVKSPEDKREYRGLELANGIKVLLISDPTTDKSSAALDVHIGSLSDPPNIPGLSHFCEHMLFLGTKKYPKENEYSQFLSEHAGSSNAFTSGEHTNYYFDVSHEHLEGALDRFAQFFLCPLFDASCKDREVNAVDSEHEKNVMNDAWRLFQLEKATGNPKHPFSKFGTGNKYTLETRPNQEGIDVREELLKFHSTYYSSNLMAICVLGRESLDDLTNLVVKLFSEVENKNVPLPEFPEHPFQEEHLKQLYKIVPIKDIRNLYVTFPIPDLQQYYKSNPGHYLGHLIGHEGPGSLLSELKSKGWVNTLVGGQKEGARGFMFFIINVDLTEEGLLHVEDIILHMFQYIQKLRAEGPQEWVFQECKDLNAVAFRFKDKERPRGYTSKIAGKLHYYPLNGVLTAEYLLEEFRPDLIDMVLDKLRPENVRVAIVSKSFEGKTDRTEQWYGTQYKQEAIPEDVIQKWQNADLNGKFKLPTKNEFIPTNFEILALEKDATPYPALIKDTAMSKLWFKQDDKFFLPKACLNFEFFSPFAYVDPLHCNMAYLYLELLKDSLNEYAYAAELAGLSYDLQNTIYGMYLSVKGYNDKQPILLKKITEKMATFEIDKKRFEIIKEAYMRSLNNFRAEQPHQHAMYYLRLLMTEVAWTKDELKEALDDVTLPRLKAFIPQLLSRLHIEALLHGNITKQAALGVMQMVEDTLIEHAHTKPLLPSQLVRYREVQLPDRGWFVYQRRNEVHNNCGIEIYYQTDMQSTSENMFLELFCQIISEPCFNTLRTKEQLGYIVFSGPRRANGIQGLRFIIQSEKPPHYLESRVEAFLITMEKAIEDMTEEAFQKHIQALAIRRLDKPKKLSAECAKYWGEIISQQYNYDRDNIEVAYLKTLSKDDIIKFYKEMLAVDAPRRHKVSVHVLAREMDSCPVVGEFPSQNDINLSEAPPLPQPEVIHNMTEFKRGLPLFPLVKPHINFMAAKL
Outline: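 Rat IDE (10 µg/mL) in 0.1 M KPi pH 7.6 was preincubated 10 min at 37 °C with activator (up to 1 mM), then mixed 1:1 with a-factor–based fluorogenic substrate (50 µM final). Fluorescence (320 ex) was read over 60 min and rate taken from the 15–30 min window. Baseline was subtracted and rates normalized to trypsin/pronase E full digestion. AC50 came from best-fit curves, or [Max]50 where the curve was not sigmoidal.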

rat IDE [3] = biological target: T2, rat IDE; assay type: biochemical; settings: 100 µM compound; a-factor–based substrate 50 µM; 0.1 M KPi pH 7.6; relative to DMSO-treated control = 100%
Outline: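 Then mixed 1:1 with substrate. Fluorescence was followed for 60 min, and rates were taken from the 15–30 min window. Activity was normalized by the trypsin/pronase approach.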

pronase E = test: Target specificity: pronase E activity with a-factor–based peptide; assay type: biochemical; settings: 100 µM compound; relative to DMSO control = 100%
Outline: as §1

rat IDE [4] = biological target: T2, rat IDE; test: Kinetic analysis of rat IDE in presence of activator; assay type: biochemical; settings: compound 100 µM; 0.1 M KPi pH 7.6; DMSO control 154.8 ± 12.26

Row | Structure (SMILES) | yeast saturation density relative to DMSO-treated control [1] | yeast saturation density relative to DMSO-treated culture ([1]; 44 h) | % Activity Ste23p (Ste23p) | dose-response profile (rat IDE [2]) | % Activity IDE (rat IDE [3]) | % Activity Pronase (pronase E) | Vmax (rat IDE [4]) | yeast culture density relative to DMSO-treated culture ([1]; incubation extended to 72 h) | saturated growth of treated yeast cultures ([1]; lowest concentration evaluated 12.5 µM, 44 h) | Saturation of activation (rat IDE [2]; highest concentration tested 1 mM)
1 | O=C(CCN1CC2CCC(CC2)C1)c1cccs1 [Compound 6] | completely inhibited growth | > 90% | 82 ± 0.3% | classic sigmoidal dose-responses | 230.7 ± 13.5% | 104.4 ± 0.0% | 176.3 ± 7.35 nmol/min/mg | – | – | –
2 | O=S(=O)(O)c1cc(O)c2c(O)c(N=Nc3cccc4ccccc34)c(S(=O)(=O)O)cc2c1 [Compound 3] | > 90% | – | 90.4 ± 0.6% | inverted bell-shaped activation curve | 356.0 ± 16.0% | 103.8 ± 0.1% | – | – | – | –
3 | O=C(O)c1ccc(Oc2nc3ccccc3s2)cc1 [Compound 7] | – | – | 102.1 ± 1.7% | classic sigmoidal dose-responses | 186.6 ± 7.4% | 104.3 ± 0.9% | 194.1 ± 13.81 nmol/min/mg | > 85% | did not achieve saturated growth | –
4 | O=S(=O)(O)CCCc1cccc2ccccc12 [Compound 1] | > 90% | – | 112.0 ± 5.4% | classic sigmoidal dose-responses | 195.4 ± 12.2% | 100.9 ± 0.1% | 194.1 ± 5.85 nmol/min/mg | – | – | not achieved
5 | Nc1nc(SCc2ccccc2Cl)cc(C(=O)O)n1 [Compound 5] | – | > 90% | 103.4 ± 1.6% | inverted bell-shaped activation curve | 263.5 ± 1.0% | – | 127.8 ± 10.41 nmol/min/mg | – | – | –
6 | O=[N+]([O-])/C=C/c1cc2ccccc2[nH]1 [Compound 8] | completely inhibited growth | > 90% | 80.1 ± 6.0% | inverted bell-shaped activation curve | 195.0 ± 14.0% | 93.3 ± 1.8% | 185.0 ± 9.73 nmol/min/mg | – | – | –
7 | Cn1ncc2c(NCCc3ccccc3)nc(Cl)nc21 [Compound 2] | – | – | 117.2 ± 2.8% | classic sigmoidal dose-responses | 170.3 ± 16.0% | 89.2 ± 0.6% | 164.2 ± 6.4 nmol/min/mg | – | – | –
